{"source": "paper PMC3585837", "about": "(Drugs in R&D, 2012)", "key": {"[1]": {"settings": "cited from earlier work"}, "[2]": {"tested_on": "dopamine-β-hydroxylase (DβH)", "settings": "cited from earlier work"}, "[3]": {"format": "in vivo, human", "settings": "for AUClast test/reference geometric means ratio (GMR) / AUC∞ test/reference geometric means ratio (GMR) / Cmax test/reference geometric means ratio (GMR): fed (test) vs fasting (reference), n = 12"}, "[4]": {"settings": "cited from earlier work; for Increase of the extent of systemic exposure with dose / Linearity of pharmacokinetics: once-daily 25-600 mg for 10 days"}, "[5]": {"settings": "rat; cited from earlier work"}, "[6]": {"settings": "first- and second-generation DβH inhibitors; cited from earlier work"}, "[7]": {"tested_on": "dopamine-β-hydroxylase (DβH)", "settings": "cited from earlier work", "remark": "listed apart in the source"}, "[8]": {"tested_on": "spontaneously hypertensive rats", "settings": "cited from earlier work"}, "mice": {"tested_on": "mice", "settings": "cited from earlier work"}, "[9]": {"settings": "200 mg single dose, fasting condition; cited from earlier work"}, "rats": {"tested_on": "rats", "settings": "cited from earlier work"}, "[10]": {"tested_on": "normotensive Wistar-Kyotos rats", "settings": "cited from earlier work"}, "[11]": {"tested_on": "male cardiomyopathic hamsters (Bio TO-2 dilated strain)", "settings": "male cardiomyopathic hamsters (Bio TO-2 dilated strain) with advanced congestive heart failure; cited from earlier work"}, "[12]": {"tested_on": "dopamine or noradrenaline levels in the brain", "settings": "in contrast to peripheral tissues; cited from earlier work"}, "[13]": {"assay": "Tolerability in the food-effect study", "format": "in vivo, human", "summary_of_the_method": "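Randomized two-period crossover in 12 healthy men (18–45 y, BMI 19–28 kg/m2). Each received a single 200 mg oral dose (four 50 mg capsules, 240 mL water) after a high-fat, high-calorie breakfast or a 10 h fast; washout ≥14 days; confined until 72 h post-dose. Adverse events monitored throughout, recording onset, offset, severity, relatedness, action and outcome. Vital signs, physical examination, hematology and biochemistry at each admission.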"}, "dogs": {"tested_on": "dogs", "settings": "cited from earlier work"}, "Cynomolgus monkeys": {"tested_on": "Cynomolgus monkeys", "settings": "cited from earlier work"}, "[14]": {"settings": "cited from earlier work", "remark": "listed apart in the source"}, "[15]": {"settings": "first- and second-generation DβH inhibitors"}, "[16]": {"settings": "90% CI of GMR against the acceptance interval (80, 125)"}}, "note": "Entries after “also recorded” stand apart in the source; their conditions may differ. Read-outs that look alike come from different tables or passages of the source."}
{"smiles": "CC(=O)NCCc1c[nH]c(=S)n1[C@H]1COc2c(F)cc(F)cc2C1", "note": "[BIA 5-961]", "values": [{"measurement": "AUC in NAT2 rapid acetylators compared with poor acetylators", "setting": "[1]", "value": "markedly higher"}, {"measurement": "Activity of the metabolite", "setting": "[2]", "value": "inactive"}, {"measurement": "Effect of food on AUC∞, AUClast and Cmax (systemic exposure) of the metabolite", "setting": "[3]; etamicastat 200 mg administered in the presence of food vs fasting", "value": "significant decrease; also recorded: decreased"}, {"measurement": "AUClast test/reference geometric means ratio (GMR)", "setting": "[3]; single oral etamicastat 200 mg", "value": 79.41, "unit": "%"}, {"measurement": "AUC∞ test/reference geometric means ratio (GMR)", "setting": "[3]; single oral etamicastat 200 mg", "value": 83.47, "unit": "%"}, {"measurement": "Cmax test/reference geometric means ratio (GMR)", "setting": "[3]; single oral etamicastat 200 mg", "value": 62.42, "unit": "%"}, {"measurement": "Increase of the extent of systemic exposure with dose", "setting": "[4]", "value": "approximately dose-proportional"}, {"measurement": "Linearity of pharmacokinetics", "setting": "[4]", "value": "linear pharmacokinetics"}, {"measurement": "Occurrence as metabolite of etamicastat", "setting": "[5]", "value": "major metabolic pathway"}]}
{"smiles": "CCN(CC)C(=S)S", "note": "[diethyldithiocarbamate]", "values": [{"measurement": "Side effects", "setting": "[6]", "value": "toxic side effects"}, {"measurement": "Potency as DβH inhibitor", "setting": "[7]; [15]", "value": "low potency"}, {"measurement": "Selectivity for DβH", "setting": "[7]; [15]", "value": "poor selectivity"}]}
{"smiles": "CCN(CC)C(=S)SSC(=S)N(CC)CC", "note": "[disulfiram]", "values": [{"measurement": "Side effects", "setting": "[6]", "value": "toxic side effects"}, {"measurement": "Potency as DβH inhibitor", "setting": "[7]; [15]", "value": "low potency"}, {"measurement": "Selectivity for DβH", "setting": "[7]; [15]", "value": "poor selectivity"}]}
{"smiles": "Cl.NCCc1c[nH]c(=S)n1[C@H]1COc2c(F)cc(F)cc2C1", "note": "[etamicastat, (R)-5-(2-aminoethyl)-1-(6,8-difluorochroman-3-yl)-1,3-dihydroimidazole-2-thione hydrochloride]", "values": [{"measurement": "Heart rate", "setting": "[8]", "value": "did not affect"}, {"measurement": "Systolic and diastolic blood pressure", "setting": "[8]", "value": "reduced"}, {"measurement": "Effect of NAT1 phenotype on pharmacokinetics", "setting": "[1]", "value": "no relevant effect"}, {"measurement": "No observed adverse effect level", "setting": "mice", "value": 30, "unit": "mg/kg/day"}, {"measurement": "AUClast, arithmetic mean", "setting": "[9]", "value": 2026, "unit": "ng·h/mL"}, {"measurement": "AUC∞, arithmetic mean", "setting": "[9]", "value": 2230, "unit": "ng·h/mL"}, {"measurement": "Cmax, arithmetic mean", "setting": "[9]", "value": 202, "unit": "ng/mL"}, {"measurement": "t1/2, arithmetic mean", "setting": "[9]", "value": 19.8, "unit": "h"}, {"measurement": "No observed adverse effect level", "setting": "rats", "value": 30, "unit": "mg/kg/day"}, {"measurement": "Heart rate", "setting": "[10]; Wistar-Kyotos rats", "value": "did not affect"}, {"measurement": "Systolic and diastolic blood pressure", "setting": "[10]; normotensive Wistar-Kyotos rats", "value": "no changes"}, {"measurement": "Bioequivalence fed vs fasting for Cmax", "setting": "[3]; [16]", "value": "did not fit the claim of bioequivalence; also recorded: does not fit the claim of bioequivalence"}, {"measurement": "Bioequivalence fed vs fasting for extent of exposure (AUClast and AUC∞)", "setting": "[3]; [16]", "value": "fulfilled the claim of bioequivalence; also recorded: remained within the acceptance interval; also recorded: remained unchanged"}, {"measurement": "AUClast test/reference geometric means ratio (GMR)", "setting": "[3]; single oral etamicastat 200 mg", "value": 93.59, "unit": "%"}, {"measurement": "AUC∞ test/reference geometric means ratio (GMR)", "setting": "[3]; single oral etamicastat 200 mg", "value": 96.47, "unit": "%"}, {"measurement": "Cmax test/reference geometric means ratio (GMR)", "setting": "[3]; single oral etamicastat 200 mg", "value": 72.27, "unit": "%"}, {"measurement": "Effect of food on tmax", "setting": "[3]; fed vs fasting, Wilcoxon signed rank test", "value": "prolonged; also recorded: significantly delayed; also recorded: significantly increased"}, {"measurement": "Decrease of Cmax as a result of food intake", "setting": "[3]; fed vs fasting, single oral etamicastat 200 mg", "value": 28, "unit": "%"}, {"measurement": "Survival rates", "setting": "[11]", "value": "increased survival rates"}, {"measurement": "Increase of the extent of systemic exposure with dose", "setting": "[4]", "value": "approximately dose-proportional"}, {"measurement": "Linearity of pharmacokinetics", "setting": "[4]", "value": "linear pharmacokinetics"}, {"measurement": "Etamicastat dose recovered in urine in the form of etamicastat and BIA 5-961", "setting": "[4]; once-daily dosing", "value": "Approximately 40%"}, {"measurement": "Time to attain steady-state plasma concentrations", "setting": "[4]; once-daily dosing", "value": "up to 9 days"}, {"measurement": "Tolerability", "setting": "[4]; orally, doses up to 600mg once daily for 10 days, male healthy volunteers", "value": "appears to be well tolerated"}, {"measurement": "Effect on dopamine or noradrenaline levels in the brain", "setting": "[12]", "value": "does not affect"}, {"measurement": "Intensity of TEAEs", "setting": "[13]; both periods", "value": "mild to moderate"}, {"measurement": "Serious adverse events or discontinuations due to adverse events", "setting": "[13]; both periods", "value": "no serious adverse events or discontinuations due to adverse events"}, {"measurement": "Total number of treatment-emergent adverse events", "setting": "[13]; both periods, single oral etamicastat 200 mg", "value": "six"}, {"measurement": "Abnormalities in vital signs, ECG or laboratory safety tests", "setting": "[13]; during the study", "value": "no clinically significant abnormality; also recorded: No clinically relevant abnormalities"}, {"measurement": "Number of TEAEs", "setting": "[13]; fed period (abdominal pain, asthenia, headache, intercostal pain)", "value": "four"}, {"measurement": "Proportion of subjects reporting treatment-emergent adverse events", "setting": "[13]; of 12 subjects, single oral etamicastat 200 mg, both periods", "value": 33.3, "unit": "%"}, {"measurement": "Overall tolerability", "setting": "[13]; single oral 200 mg, fasting and fed periods, healthy male subjects", "value": "well tolerated"}, {"measurement": "No observed adverse effect level", "setting": "dogs", "value": 5, "unit": "mg/kg/day"}, {"measurement": "No observed adverse effect level", "setting": "Cynomolgus monkeys", "value": 20, "unit": "mg/kg/day"}]}
{"smiles": "CCCCc1ccc(C(=O)O)nc1", "note": "[fusaric acid]", "values": [{"measurement": "Side effects", "setting": "[6]", "value": "toxic side effects"}, {"measurement": "Potency as DβH inhibitor", "setting": "[7]; [15]", "value": "low potency"}, {"measurement": "Selectivity for DβH", "setting": "[7]; [15]", "value": "poor selectivity"}]}
{"smiles": "NCc1c[nH]c(=S)n1[C@H]1CCc2c(F)cc(F)cc2C1", "note": "[nepicastat]", "values": [{"measurement": "Crossing of the blood-brain barrier", "setting": "[14]", "value": "cross the blood-brain barrier"}, {"measurement": "Potency as DβH inhibitor", "setting": "[7]; third-generation DβH inhibitor, compared with first and second generation", "value": "much greater potency"}]}
